Laboratory results: ChEMBL document CHEMBL1149089, “Evaluation of potent and selective small-molecule antagonists for the CXCR2 chemokine receptor” (J Med Chem, 2004)

What was measured:
[1] = target: T1, C-X-C chemokine receptor type 1 (Homo sapiens, UniProt P25024); experiment: Inhibition of binding of IL-8 to membranes of cloned CXC chemokine receptor 1 expressed in CHO Cells using [125I]IL-8 radioligand
T1 sequence (P25024 whole entry): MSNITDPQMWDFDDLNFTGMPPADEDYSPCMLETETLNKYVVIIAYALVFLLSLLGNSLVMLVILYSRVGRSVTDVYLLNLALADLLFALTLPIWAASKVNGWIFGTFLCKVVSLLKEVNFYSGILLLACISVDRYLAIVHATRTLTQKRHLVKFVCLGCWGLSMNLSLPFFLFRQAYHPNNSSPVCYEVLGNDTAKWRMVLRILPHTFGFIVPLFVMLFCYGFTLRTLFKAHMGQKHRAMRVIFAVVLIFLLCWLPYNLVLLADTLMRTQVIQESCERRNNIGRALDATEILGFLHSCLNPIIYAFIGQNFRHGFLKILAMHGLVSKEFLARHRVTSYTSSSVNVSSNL
Procedure, shortened: (§1)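 Membranes from CHO cells stably expressing CXCR1 or CXCR2; competition against radiolabeled human recombinant [125I]IL-8; IC50 given as mean ± SEM of three individual experiments.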

[2] = target: T2, C-X-C chemokine receptor type 2 (Homo sapiens, UniProt P25025); experiment: Inhibition of binding of IL-8 to membranes of cloned CXC chemokine receptor 2 expressed in CHO Cells using [125I]IL-8 radioligand; procedure, shortened: as §1
T2 sequence (P25025 whole entry): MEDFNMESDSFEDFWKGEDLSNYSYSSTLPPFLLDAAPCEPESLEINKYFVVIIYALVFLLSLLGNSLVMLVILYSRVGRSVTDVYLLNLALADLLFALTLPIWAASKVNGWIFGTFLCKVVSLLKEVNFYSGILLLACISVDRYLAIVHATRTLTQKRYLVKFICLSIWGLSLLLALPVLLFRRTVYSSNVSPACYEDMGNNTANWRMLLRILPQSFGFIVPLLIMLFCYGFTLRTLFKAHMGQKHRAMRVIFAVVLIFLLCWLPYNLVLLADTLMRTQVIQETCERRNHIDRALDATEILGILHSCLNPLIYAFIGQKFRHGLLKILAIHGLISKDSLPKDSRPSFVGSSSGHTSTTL

Homo sapiens = species on record: Homo sapiens; experiment: Compound was evaluated for GROalpha-mediated calcium mobilization in human polymorphonuclear neutrophils(PMNs); type: functional
Procedure, shortened: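 Human neutrophils stimulated with GROα, the CXCR2-selective ligand; calcium mobilization measured; mean ± SEM of at least three separate determinations.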

Oryctolagus cuniculus [3] = experiment: Compound was evaluated for inhibition of topical model of delayed type hypersensitivity (DTH) at a dose of 500 ug in rabbits; type: functional
Procedure, shortened: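 Rabbits sensitized by complete Freund's adjuvant injection in the nape of the neck, then challenged intradermally 5 weeks later with tuberculin (10 units PPD). At 5 min post-challenge, compound in methanol (50 µL) or methanol vehicle was applied topically to PPD sites and reapplied 4 h later. Skin-fold thickness at the challenge site was read 48 h after PPD; % inhibition reported.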

Oryctolagus cuniculus [4] = experiment: Compound was evaluated for inhibition of topical model of delayed type hypersensitivity (DTH) at a dose of 62.5 ug in rabbits; type: functional
Procedure, shortened: (§2)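 Rabbits sensitized by complete Freund's adjuvant injected in the nape of the neck; challenged intradermally 5 weeks later with tuberculin (10 units PPD). Compound in methanol (50 µL) or methanol vehicle applied topically to PPD sites 5 min after challenge and reapplied 4 h later. Skin-fold thickness at challenge site measured 48 h after challenge; % inhibition versus vehicle.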

Oryctolagus cuniculus [5] = experiment: Compound was evaluated for inhibition of topical model of delayed type hypersensitivity (DTH) at a dose of 1000 ug in rabbits; type: functional; procedure, shortened: as §2

| Compound | IC50 [1] [nM] | IC50 [2] [nM] | IC50 (Homo sapiens) [nM] | Inhibition (Oryctolagus cuniculus [3]) [%] | Inhibition (Oryctolagus cuniculus [4]) [%] | Inhibition (Oryctolagus cuniculus [5]) [%] |
| --- | --- | --- | --- | --- | --- | --- |
| N#Cc1ccc(NC(=O)Nc2ccccc2Br)c(O)c1 | 15100 | 25 | 53 | 31 | – | – |
| N#Cc1ccc(NC(=O)Nc2ccccc2Br)c(O)c1Cl | 4200 | 22 | 2.6 | – | – | – |
| N#Cc1ccc(NC(=O)Nc2ccccc2Br)c(O)c1Br | 2600 | 6 | 0.79 | 33 | – | – |
| N#Cc1c(Cl)ccc(NC(=O)Nc2ccccc2Br)c1O | 11100 | 57 | 7.5 | – | 3 | – |
| O=C(Nc1ccccc1)Nc1cc([N+](=O)[O-])ccc1O | 46200 | 10900 | 13800 | – | – | – |

Continued by falling IC50 [1], values first:

| IC50 [1] [nM] | IC50 [2] [nM] | IC50 (Homo sapiens) [nM] | Compound | Inhibition (Oryctolagus cuniculus [3]) [%] | Inhibition (Oryctolagus cuniculus [4]) [%] | Inhibition (Oryctolagus cuniculus [5]) [%] |
| --- | --- | --- | --- | --- | --- | --- |
| 33200 | 860 | 511 | O=C(Nc1ccccc1)Nc1cccc([N+](=O)[O-])c1O | – | – | – |
| 21000 | 200 | 120 | N#Cc1ccc(NC(=O)Nc2ccccc2)c(O)c1 | – | – | 21 |
| 18200 | 320 | 339 | O=C(Nc1ccccc1)Nc1ccc([N+](=O)[O-])cc1O | – | – | – |
